Measured values from ChEMBL document CHEMBL1123055, “Preparation of biologically active ristocetin derivatives: replacements of the 1'-amino group” (J Med Chem, 1985).
Converted amounts (≈) assume the structure as drawn.

Tests used:
[1] = test system: Staphylococcus epidermidis; experiment: The antibacterial activity was evaluated as minimal inhibitory concentration (MIC) against Staphylococcus epidermis 3519; assay type: functional
Method in brief: (§1)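 Twofold agar dilution of compound in 10 mL brain heart infusion agar. Organisms grown 24 h, diluted 1/100, inoculum applied by multipoint replicator. Plates incubated at 35 °C (24 h per table footnote; 25 h per methods). MIC read as lowest inhibiting concentration, μg/mL. Ristocetin run as standard.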

Streptococcus pyogenes = experiment: The antibacterial activity was evaluated as minimal inhibitory concentration (MIC) against Streptococcus pyogenes C203; assay type: functional; method in brief: as §1
[2] = Association constant was evaluated towards synthetic peptidoglycan analogue Ac2-Lys-D-Ala-D-Ala; assay type: ADME
Method in brief: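 Differential UV spectroscopy in tandem cells, 2 cm total path. Antibiotic at 50 μg/mL in 20 mM sodium citrate buffer pH 5.1, with 10% methanol for poorly water-soluble compounds. Ac2-Lys-D-Ala-D-Ala peptide added stepwise. Absorbance change followed at the wavelength of maximal change, and the association constant K_A derived from it.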

Staphylococcus aureus = experiment: The antibacterial activity was evaluated as minimal inhibitory concentration (MIC) against Staphylococcus aureus Smith; assay type: functional; method in brief: as §1
Enterococcus faecalis = experiment: The antibacterial activity was evaluated as minimal inhibitory concentration (MIC) against Streptococcus faecalis 10541; assay type: functional; method in brief: as §1

Compound	MIC [1]	MIC (Streptococcus pyogenes)	K A [2]	MIC (Staphylococcus aureus)	MIC (Enterococcus faecalis)
COC(=O)[C@H]1NC(=O)C2NC(=O)[C@H](NC(=O)[C@@H]3NC(=O)[C@H]4NC(=O)[C@H](NC(=O)[C@@H](N)c5ccc(O)c(c5)Oc5cc4cc(O)c5C)[C@H](O)c4ccc(cc4)Oc4cc3cc(c4O)Oc3ccc(cc3)C2O)c2ccc(O)c(c2)-c2c(O)cc(O)cc21 (stereo not given in full)	3.1 mg/L (≈ 2.64 µM)	3.1 mg/L (≈ 2.64 µM)	670000 M⁻¹	3.1 mg/L (≈ 2.64 µM)	3.1 mg/L (≈ 2.64 µM)
COC(=O)[C@H]1NC(=O)C2NC(=O)[C@H](NC(=O)[C@@H]3NC(=O)[C@H]4NC(=O)[C@H](NC(=O)[C@H](O)c5ccc(O)c(c5)Oc5cc4cc(O)c5C)[C@H](O)c4ccc(cc4)Oc4cc3cc(c4O)Oc3ccc(cc3)C2O)c2ccc(O)c(c2)-c2c(O)cc(O)cc21 (stereo not given in full)	12.5 mg/L (≈ 10.6 µM)	6.2 mg/L (≈ 5.28 µM)	150000 M⁻¹	12.5 mg/L (≈ 10.6 µM)	6.2 mg/L (≈ 5.28 µM)
COC(=O)[C@H]1NC(=O)C2NC(=O)[C@H](NC(=O)[C@@H]3NC(=O)[C@H]4NC(=O)[C@H](NC(=O)/C(=N/O)c5ccc(O)c(c5)Oc5cc4cc(O)c5C)[C@H](O)c4ccc(cc4)Oc4cc3cc(c4O)Oc3ccc(cc3)C2O)c2ccc(O)c(c2)-c2c(O)cc(O)cc21 (stereo not given in full)	3.1 mg/L (≈ 2.61 µM)	1.56 mg/L (≈ 1.31 µM)	960000 M⁻¹	3.1 mg/L (≈ 2.61 µM)	3.1 mg/L (≈ 2.61 µM)
COC(=O)[C@H]1NC(=O)C2NC(=O)[C@H](NC(=O)[C@@H]3NC(=O)[C@H]4NC(=O)[C@H](NC(=O)[C@@H](NC(C)=O)c5ccc(O)c(c5)Oc5cc4cc(O)c5C)[C@H](O)c4ccc(cc4)Oc4cc3cc(c4O)Oc3ccc(cc3)C2O)c2ccc(O)c(c2)-c2c(O)cc(O)cc21 (stereo not given in full)	6.2 mg/L (≈ 5.1 µM)	3.1 mg/L (≈ 2.55 µM)	140000 M⁻¹	6.2 mg/L (≈ 5.1 µM)	6.2 mg/L (≈ 5.1 µM)
COC(=O)[C@H]1NC(=O)[C@H]2NC(=O)[C@H](NC(=O)[C@@H]3NC(=O)[C@H]4NC(=O)[C@H](NC(=O)[C@H](N)c5ccc(O)c(c5)Oc5cc4cc(O)c5C)[C@H](O)c4ccc(cc4)Oc4cc3cc(c4O[C@H]3O[C@H](CO[C@H]4O[C@H](C)[C@@H](O)[C@@H](O)[C@@H]4O)[C@H](O)[C@H](O)[C@H]3O[C@H]3O[C@@H](CO)[C@@H](O)[C@@H](O)[C@H]3O[C@H]3OC[C@@H](O)[C@@H](O)[C@H]3O)Oc3ccc(cc3)[C@H]2O[C@@H]2C[C@@H](N)[C@@H](O)[C@@H](C)O2)c2ccc(O)c(c2)-c2c(O[C@@H]3O[C@H](CO)[C@@H](O)[C@@H](O)[C@@H]3O)cc(O)cc21	25 mg/L (≈ 12.1 µM)	1.56 mg/L (≈ 0.754 µM)	600000 M⁻¹	12.5 mg/L (≈ 6.04 µM)	6.2 mg/L (≈ 3 µM)
COC(=O)[C@H]1NC(=O)C2NC(=O)[C@H](NC(=O)[C@@H]3NC(=O)[C@H]4NC(=O)[C@H](NC(=O)C(=O)c5ccc(O)c(c5)Oc5cc4cc(O)c5C)[C@H](O)c4ccc(cc4)Oc4cc3cc(c4O)Oc3ccc(cc3)C2O)c2ccc(O)c(c2)-c2c(O)cc(O)cc21 (stereo not given in full)	12.5 mg/L (≈ 10.7 µM)	3.1 mg/L (≈ 2.64 µM)	560000 M⁻¹	6.2 mg/L (≈ 5.29 µM)	12.5 mg/L (≈ 10.7 µM)
COC(=O)[C@H]1NC(=O)C2NC(=O)[C@H](NC(=O)[C@@H]3NC(=O)[C@H]4NC(=O)[C@H](NC(=O)[C@H](N)c5ccc(O)c(c5)Oc5cc4cc(O)c5C)[C@H](O)c4ccc(cc4)Oc4cc3cc(c4O)Oc3ccc(cc3)C2O)c2ccc(O)c(c2)-c2c(O)cc(O)cc21 (stereo not given in full)	50 mg/L (≈ 42.6 µM)	25 mg/L (≈ 21.3 µM)	20000 M⁻¹	25 mg/L (≈ 21.3 µM)	50 mg/L (≈ 42.6 µM)
